Test results as given in ChEMBL document CHEMBL4002631, “Synthesis, antimycobacterial and cytotoxic activity of α,β-unsaturated amides and 2,4-disubstituted oxazoline derivatives” (Bioorg Med Chem Lett, 2017).
Values after ≈ are worked out from the molar mass of the structure shown.

Tests used:
[1] = system: Mycobacterium tuberculosis; test: Antimycobacterial activity against isoniazid/rifampicin/ethambutol-sensitive Mycobacterium tuberculosis H37Rv after 4 days by Alamar blue assay; format: functional; settings: 96 h
Summary of the method: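 Microplate Alamar blue assay against M. tuberculosis H37Rv (sensitive to isoniazid, rifampicin and ethambutol) and a clinical isolate resistant to all three drugs. Compounds were tested at 256, 128, 64, 32, 16, 8, 4, 2 and 1 µg/mL. Isoniazid, rifampicin, ethambutol and ofloxacin controls were run under the same conditions. MIC is given in µg/mL and converted to µM.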

Liver [2] = test: Toxicity in Sprague-Dawley rat liver assessed as histological damage at 5 to 30 ug/ml after 24 hrs by hematoxylin and eosin staining-based bright field microscopic method; format: tissue-based
Summary of the method: (§1)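 Ex-vivo 3D assay using precision-cut rat liver slices. Slices were cultured for 24 h at 5, 15 and 30 µg/mL, with compound dissolved in DMSO. Controls were medium alone and 0.5% DMSO (negative), with isoniazid as the reference. Read-out was histopathology of H&E-stained sections under bright-field light microscopy (40x), scoring hepatic cords, portal triads, central veins, inflammatory infiltrate and necrosis.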

Liver [3] = test: Toxicity in Sprague-Dawley rat liver assessed as centrilobular necrosis at 5 to 30 ug/ml after 24 hrs by hematoxylin and eosin staining-based bright field microscopic method; format: tissue-based; summary of the method: as §1
Liver [4] = test: Toxicity in Sprague-Dawley rat liver assessed as presence of periportal inflammatory infiltrate at 5 to 30 ug/ml after 24 hrs by hematoxylin and eosin staining-based bright field microscopic method; format: tissue-based; summary of the method: as §1

Row | Structure (SMILES) | MIC [1] [µM] | further results
1 | O=C(/C=C/c1ccc(OCc2ccccc2)cc1)N[C@H](CO)Cc1ccccc1 | 41.2 (≈ 16 µg/mL) | –
2 | O=C(/C=C/c1cccs1)N[C@H](CO)Cc1ccccc1 | 55.6 (≈ 16 µg/mL) | –
3 | CC[C@@H](CO)NCCN[C@@H](CC)CO [ETHAMBUTOL] | 39.1 (≈ 7.99 µg/mL) | –
4 | C(=C\c1cccs1)/C1=N[C@@H](Cc2ccccc2)CO1 | 29.7 (≈ 8 µg/mL) | –
5 | C(=C\c1ccc(OCc2ccccc2)cc1)/C1=N[C@@H](Cc2ccccc2)CO1 | 10.8 (≈ 3.99 µg/mL) | –
6 | CC1COc2c(N3CCN(C)CC3)c(F)cc3c(=O)c(C(=O)O)cn1c23 (centres undefined) [OFLOXACIN] | < 2.7 | –
7 | Fc1ccc(/C=C/C2=N[C@@H](Cc3ccccc3)CO2)cc1 | 14.2 (≈ 3.99 µg/mL) | –
8 | COc1ccc(/C=C/C(=O)N[C@H](CO)Cc2ccccc2)cc1 | 25.6 (≈ 7.97 µg/mL) | –
9 | O=C(/C=C/c1ccc(Cl)cc1)N[C@H](CO)Cc1ccccc1 | 25.3 (≈ 7.99 µg/mL) | –
10 | CO[C@H]1/C=C/O[C@@]2(C)Oc3c(C)c(O)c4c(O)c(c(/C=N/N5CCN(C)CC5)c(O)c4c3C2=O)NC(=O)/C(C)=C\C=C\[C@H](C)[C@H](O)[C@@H](C)[C@@H](O)[C@@H](C)[C@H](OC(C)=O)[C@@H]1C [RIFAMPIN] | 4.8 (≈ 3.95 µg/mL) | –
11 | COc1ccc(/C=C/C2=N[C@@H](Cc3ccccc3)CO2)cc1 | 13.6 (≈ 3.99 µg/mL) | Activity (Liver [2]): Non-Toxic
12 | O=C(/C=C/c1ccccc1)N[C@H](CO)Cc1ccccc1 | 56.8 (≈ 16 µg/mL) | –
13 | NNC(=O)c1ccncc1 [ISONIAZID] | < 7.2 | Activity (Liver [3]): Toxic; Activity (Liver [4]): Toxic
14 | C(=C\c1ccccc1)/C1=N[C@@H](Cc2ccccc2)CO1 | 60.8 (≈ 16 µg/mL) | –
15 | Clc1ccc(/C=C/C2=N[C@@H](Cc3ccccc3)CO2)cc1 | 26.9 (≈ 8.01 µg/mL) | –
16 | O=C(/C=C/c1ccc(F)cc1)N[C@H](CO)Cc1ccccc1 | 26.7 (≈ 7.99 µg/mL) | –
